Assays:
[1] = Partition coefficient (logP); type: physicochemical; details: octanol/water
Summary of the method: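 Microscale shake-flask method: compound from DMSO stock into 1.0 mL octanol-saturated 0.01 M potassium phosphate pH 7.0, then mixed with 1.0 mL buffer-saturated n-octanol at 24–26 °C. Stood 15 min, phases centrifuged, each analysed by HPLC. P is the octanol/buffer peak-area ratio; mean ± SD of three independent determinations.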

[2] = (§1) Anti-HIV activity (% toxicity) in ATH-8 cells at 5 uM; type: cell-based; details: human, ath-8, 5 µM
Summary of the method: (§2)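 CD4+ ATH8 cells (200 000) exposed 1 h to cell-free HIV-1/IIIB, 43 TCID50 (1087 for one analogue), resuspended in 2 mL IL-2 medium with 15% fetal calf serum, cultured at 37 °C in 5% CO2 with or without compound; dCF alone 5 μM. Day 8 viable cells counted by dye exclusion. % protection and % toxicity computed versus infected-untreated and uninfected-untreated cells; ≤0 given as 0%. Minimum two separate experiments; representative test reported.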

[3] = (§3) Anti-HIV activity (%toxicity) in ATH-8 cells at 5 uM; type: cell-based; details: human, ath-8, 5 µM; summary of the method: as §2
[4] = as §3; type: cell-based; details: human, ath-8, 5 µM; summary of the method: as §2; remark: listed apart in the source
[5] = as §3; type: cell-based; details: human, ath-8, 5 µM; summary of the method: as §2; remark: listed apart in the source
[6] = Anti-HIV activity (%protection) in ATH-8 cells at 5 uM in absence of 2''-deoxycoformycin at 20 uM; type: functional, Homo sapiens; summary of the method: as §2
[7] = Anti-HIV activity (%protection) in ATH-8 cells at 5 uM in absence of 2''-deoxycoformycin at 0 uM; type: functional, Homo sapiens; summary of the method: as §2
[8] = Anti-HIV activity (%protection) in ATH-8 cells at 5 uM in absence of 2''-deoxycoformycin at 100 uM; type: functional, Homo sapiens; summary of the method: as §2
[9] = Anti-HIV activity (%protection) in ATH-8 cells at 5 uM in absence of 2''-deoxycoformycin at 50 uM; type: functional, Homo sapiens; summary of the method: as §2
[10] = Anti-HIV activity (%protection) in ATH-8 cells at 5 uM in absence of 2'-deoxycoformycin at 5 uM; type: functional, Homo sapiens; summary of the method: as §2
[11] = as §1; type: cell-based; details: human, ath-8, 5 µM; summary of the method: as §2; remark: listed apart in the source
[12] = Kinetic parameter Vmax at pH 7.4 and 37 degree Centigrade; type: ADME
Summary of the method: (§4)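 Calf intestinal mucosa adenosine deaminase with dideoxynucleoside substrates in 0.01 M Tris pH 7.4 at 37 °C. Aliquots quenched with cold 2 μM 2'-deoxycoformycin, ultrafiltered, and substrate loss followed by reversed-phase HPLC (CH3CN in pH 7.0 phosphate). Relative rates taken at 50 μM substrate with 0.7 unit/mL enzyme, referenced to ddA = 100.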

[13] = Kinetic parameter relative rate measured at 50 uM at pH 7.4 and 37 degree Centigrade; type: ADME; details: pH 7.4, 50 µM; summary of the method: as §4
[14] = Anti-HIV activity (% toxicity) in ATH-8 cells at 5 uM in absence of 2'-deoxycoformycin at 20 uM; type: cell-based; details: human, ath-8, 5 µM; summary of the method: as §2
[15] = Anti-HIV activity (% toxicity) in ATH-8 cells at 5 uM in absence of 2'-deoxycoformycin at 5 uM; type: cell-based; details: human, ath-8, 5 µM; summary of the method: as §2
[16] = Anti-HIV activity (% toxicity) in ATH-8 cells at 5 uM in absence of 2'-deoxycoformycin at 50 uM; type: cell-based; details: human, ath-8, 5 µM; summary of the method: as §2
[17] = Anti-HIV activity (% toxicity) in ATH-8 cells at 5 uM in presence of 2'-deoxycoformycin at 0 uM; type: cell-based; details: human, ath-8, 5 µM; summary of the method: as §2
[18] = Anti-HIV activity (% toxicity) in ATH-8 cells at 5 uM in presence of 2'-deoxycoformycin at 10 uM; type: cell-based; details: human, ath-8, 5 µM; summary of the method: as §2
[19] = Anti-HIV activity (% toxicity) in ATH-8 cells at 5 uM in presence of 2'-deoxycoformycin at 100 uM; type: cell-based; details: human, ath-8, 5 µM; summary of the method: as §2
[20] = Anti-HIV activity (% toxicity) in ATH-8 cells at 5 uM in presence of 2'-deoxycoformycin at 20 uM; type: cell-based; details: human, ath-8, 5 µM; summary of the method: as §2
[21] = Anti-HIV activity (% toxicity) in ATH-8 cells at 5 uM in presence of 2'-deoxycoformycin at 5 uM; type: cell-based; details: human, ath-8, 5 µM; summary of the method: as §2
[22] = Anti-HIV activity (% toxicity) in ATH-8 cells at 5 uM in presence of 2'-deoxycoformycin at 50 uM; type: cell-based; details: human, ath-8, 5 µM; summary of the method: as §2
[23] = Anti-HIV activity (% toxicity) in ATH-8 cells at 5 uM in absence of 2'-deoxycoformycin at 0 uM; type: cell-based; details: human, ath-8, 5 µM; summary of the method: as §2
[24] = Anti-HIV activity (% toxicity) in ATH-8 cells at 5 uM in absence of 2'-deoxycoformycin at 10 uM; type: cell-based; details: human, ath-8, 5 µM; summary of the method: as §2
[25] = Anti-HIV activity (% toxicity) in ATH-8 cells at 5 uM in absence of 2'-deoxycoformycin at 100 uM; type: cell-based; details: human, ath-8, 5 µM; summary of the method: as §2
[26] = Anti-HIV activity (% protection) in ATH-8 cells at 5 uM in absence of 2'-deoxycoformycin at 100 uM; type: functional, Homo sapiens; summary of the method: as §2
[27] = Anti-HIV activity (% protection) in ATH-8 cells at 5 uM in absence of 2'-deoxycoformycin at 20 uM; type: functional, Homo sapiens; summary of the method: as §2
[28] = Anti-HIV activity (% protection) in ATH-8 cells at 5 uM in absence of 2'-deoxycoformycin at 50 uM; type: functional, Homo sapiens; summary of the method: as §2
[29] = Anti-HIV activity (% protection) in ATH-8 cells at 5 uM in absence of 2''-deoxycoformycin at 5 uM; type: functional, Homo sapiens; summary of the method: as §2
[30] = Anti-HIV activity (% protection) in ATH-8 cells at 5 uM in presence of 2'-deoxycoformycin at 0 uM; type: functional, Homo sapiens; summary of the method: as §2
[31] = Anti-HIV activity (% protection) in ATH-8 cells at 5 uM in presence of 2'-deoxycoformycin at 10 uM; type: functional, Homo sapiens; summary of the method: as §2
[32] = Anti-HIV activity (% protection) in ATH-8 cells at 5 uM in presence of 2'-deoxycoformycin at 100 uM; type: functional, Homo sapiens; summary of the method: as §2
[33] = Anti-HIV activity (% protection) in ATH-8 cells at 5 uM in presence of 2'-deoxycoformycin at 20 uM; type: functional, Homo sapiens; summary of the method: as §2
[34] = Anti-HIV activity (% protection) in ATH-8 cells at 5 uM in presence of 2'-deoxycoformycin at 5 uM; type: functional, Homo sapiens; summary of the method: as §2
[35] = Anti-HIV activity (% protection) in ATH-8 cells at 5 uM in presence of 2'-deoxycoformycin at 50 uM; type: functional, Homo sapiens; summary of the method: as §2
[36] = Anti-HIV activity (% protection) in ATH-8 cells at 5 uM in absence of 2'-deoxycoformycin at 0 uM; type: functional, Homo sapiens; summary of the method: as §2
[37] = Anti-HIV activity (% protection) in ATH-8 cells at 5 uM in absence of 2'-deoxycoformycin at 10 uM; type: functional, Homo sapiens; summary of the method: as §2
[38] = (§5) Anti-HIV activity in ATH-8 cells at 5 uM in absence of 2''-deoxycoformycin at 20 uM; type: cell-based; details: human, ath-8, 5 µM; summary of the method: as §2
[39] = as §5; type: functional, Homo sapiens; summary of the method: as §2

O=C(Nc1ncnc2c1ncn2C1OC(CO)CC1F)c1ccccc1 (configuration not stated)
logP [1]: 0.73 | Toxicity [2]: 8% | Toxicity [3]: 0% | Toxicity [4]: 0% | Toxicity [5]: 0% | Protection [6]: 30% | Protection [7]: 0% | Protection [8]: 21% | Protection [9]: 29% | Protection [10]: 8% | Toxicity [11]: 2%

CNc1ncnc2c1ncn2C1OC(CO)CC1F (configuration not stated)
logP [1]: 0.27 | Vmax [12]: 0.00055 µmol/min/unit | Relative rate [13]: 0.04 | Toxicity [14]: 0% | Toxicity [15]: 0% | Toxicity [16]: 6% | Toxicity [17]: 11% | Toxicity [18]: 7% | Toxicity [19]: 70% | Toxicity [20]: 0% | Toxicity [21]: 3% | Toxicity [22]: 46% | Toxicity [23]: 0% | Toxicity [24]: 0% | Toxicity [25]: 44% | Protection [26]: 27% | Protection [27]: 32% | Protection [28]: 37% | Protection [29]: 13% | Protection [30]: 0% | Protection [31]: 2% | Protection [32]: 0% | Protection [33]: 0% | Protection [34]: 1% | Protection [35]: 0% | Protection [36]: 0% | Protection [37]: 24%

CNc1nc(C)nc2c1ncn2[C@@H]1O[C@H](CO)C[C@@H]1F
logP [1]: 0.64

Nc1ccn([C@H]2CC[C@@H](CO)O2)c(=O)n1 [ZALCITABINE]
logP [1]: -1.33

Nc1ncnc2c1ncn2[C@H]1CC[C@@H](CO)O1
logP [1]: -0.29 | Vmax [12]: 1.32 µmol/min/unit | Relative rate [13]: 100 | Toxicity [18]: 22% | Toxicity [24]: 0% | Protection [31]: 86% | Protection [37]: 100%

Cc1nc(N)c2ncn([C@@H]3O[C@H](CO)C[C@@H]3F)c2n1
logP [1]: 0.12

Nc1ncnc2c1ncn2[C@@H]1O[C@H](CO)C[C@@H]1F [LODENOSINE]
Vmax [12]: 0.23 µmol/min/unit | Relative rate [13]: 6 | Toxicity [14]: 0% | Toxicity [16]: 0% | Toxicity [17]: 11% | Toxicity [20]: 17% | Toxicity [22]: 54% | Toxicity [23]: 0% | Protection [27]: 70% | Protection [28]: 84% | Protection [30]: 0% | Protection [33]: 68% | Protection [35]: 48% | Protection [36]: 0%

Cc1nc2c(N)ncnc2n1C1OC(CO)CC1F (configuration not stated)
logP [1]: 0.1

O=c1[nH]cnc2c1ncn2[C@H]1CC[C@@H](CO)O1 [DIDANOSINE]
Toxicity [38]: 0% | Protection [39]: 100%

OCC1CC(F)C(n2cnc3c(Cl)ncnc32)O1 (configuration not stated)
logP [1]: 0.32 | Vmax [12]: 0.026 µmol/min/unit | Relative rate [13]: 0.06 | Toxicity [14]: 26% | Toxicity [16]: 46% | Toxicity [17]: 14% | Toxicity [18]: 49% | Toxicity [19]: 72% | Toxicity [20]: 58% | Toxicity [22]: 56% | Toxicity [23]: 0% | Toxicity [24]: 5% | Toxicity [25]: 52% | Protection [26]: 35% | Protection [27]: 57% | Protection [28]: 53% | Protection [30]: 3% | Protection [31]: 15% | Protection [32]: 17% | Protection [33]: 11% | Protection [35]: 14% | Protection [36]: 0% | Protection [37]: 48%

OCC1CC(F)C(n2cnc3c(O)ncnc32)O1 (configuration not stated)
logP [1]: -1.21

Cc1cn([C@H]2C[C@H](N=[N+]=[N-])[C@@H](CO)O2)c(=O)[nH]c1=O [ZIDOVUDINE]
logP [1]: 0.05

Nc1c2ncn(C3OC(CO)CC3F)c2nc[n+]1[O-] (configuration not stated)
logP [1]: -1.38

OCC1CC(F)C(n2cnc3cncnc32)O1 (configuration not stated)
logP [1]: -0.4

— ChEMBL document CHEMBL1125695, “Potential anti-AIDS drugs. Lipophilic, adenosine deaminase-activated prodrugs” (J Med Chem, 1991)
